ABCB6 inh MLPCN – inhibitors of human ABC transporter ABCB6; K562-ABCB6 porphyrin accumulation, flow cytometry, 1 h; hits give low values; 360,000 tested, 0.19% active; fluorescence ratio to DMSO, % at 10 µM; Q9NP58;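 active = fluorescence ratio to DMSO below 75%, the collection mean minus 3 SD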;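 note: signal is porphyrin accumulated inside mitochondria; 100% equals median channel fluorescence of DMSO control wells; lower ratio means ABCB6 inhibition with less porphyrin fluorescence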
DAGLB inh – blocks human DAGLB lipase activity. HEK293T DAGLB membrane lysate, EnzChek fluorogenic substrate. inhibition, % at 5.17 µM. 340,000 tested, 0.059% active. AID 504411; in the data active = inhibition above about 34%;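 note: 0% = enzyme with vehicle and 100% = wells lacking enzyme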
VLA-4 inh – inhibition in a human VLA-4 binding assay. P13612. inhibition, % (about 7 µM as worked out from the volumes in the protocol). VLA-4 expressing cells, ligand binding flow cytometry. AID 2557. 330,000 tested, 0.2% active; in the data active = inhibition above about 50%
Target sequence (P13612 whole entry, looked up): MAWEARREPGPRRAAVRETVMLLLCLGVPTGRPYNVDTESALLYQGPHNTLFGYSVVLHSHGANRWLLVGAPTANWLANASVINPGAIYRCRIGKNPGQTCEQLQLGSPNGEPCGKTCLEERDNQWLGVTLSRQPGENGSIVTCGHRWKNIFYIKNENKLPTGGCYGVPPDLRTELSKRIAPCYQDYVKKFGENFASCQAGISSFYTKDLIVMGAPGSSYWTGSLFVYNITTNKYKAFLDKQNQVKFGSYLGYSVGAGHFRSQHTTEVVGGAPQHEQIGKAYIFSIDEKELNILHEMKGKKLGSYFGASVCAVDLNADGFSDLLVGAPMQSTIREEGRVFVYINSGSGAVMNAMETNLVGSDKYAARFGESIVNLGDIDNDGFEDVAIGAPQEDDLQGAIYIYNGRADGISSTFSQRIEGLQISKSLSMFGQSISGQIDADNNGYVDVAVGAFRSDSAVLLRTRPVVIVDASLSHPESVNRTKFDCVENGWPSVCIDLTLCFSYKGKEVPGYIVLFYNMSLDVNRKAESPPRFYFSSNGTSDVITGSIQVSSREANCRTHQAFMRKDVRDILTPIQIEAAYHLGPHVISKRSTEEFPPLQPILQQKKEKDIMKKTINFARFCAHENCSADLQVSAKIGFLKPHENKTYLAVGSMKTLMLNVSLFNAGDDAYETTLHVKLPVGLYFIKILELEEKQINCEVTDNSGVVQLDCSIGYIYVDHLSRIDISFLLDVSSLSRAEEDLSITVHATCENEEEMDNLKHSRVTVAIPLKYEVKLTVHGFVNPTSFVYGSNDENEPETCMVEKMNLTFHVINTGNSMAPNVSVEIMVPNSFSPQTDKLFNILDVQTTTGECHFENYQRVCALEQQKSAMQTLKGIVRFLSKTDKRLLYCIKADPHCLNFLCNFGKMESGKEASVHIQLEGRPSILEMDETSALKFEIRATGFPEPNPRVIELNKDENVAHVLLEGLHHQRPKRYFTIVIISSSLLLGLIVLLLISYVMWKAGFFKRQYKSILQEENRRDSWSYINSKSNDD
Granule exo inh – lytic granule exocytosis inhibition; TALL-104 LAMP-1 surface exposure, flow cytometry; cells stimulated with thapsigargin and PMA; inhibition, % at 10 µM; 360,000 tested, 0.66% active;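 active = inhibition above about 55%, limit read from the data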
FGF22 binding – FGF22 (human) thermal shift binding | Q9HCT0 | recombinant FGF22 thermal shift, SYPRO orange fluorescence; percent of sucrose octasulfate shift, DMSO zero | activity (Tm shift, normalised), % at 9.99 µM | 340,000 tested, 1.5% active | AID 651658;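 active = mean Tm shift, scaled 0 neutral to 100 positive control, at about 1.3% or above, every replicate too, limit read from the data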
MT1-MMP act inh – inhibitors of human MT1-MMP activation. P50281. GFP/RFP ratio change, % at 20 µM. HT1080 RFP-PRO-GFP cells, GFP/RFP ratio fluorescence, overnight; percent of plate control window, DMSO zero. 360,000 tested, 0.061% active;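 active = GFP/RFP ratio change of at least 30% with cell ATP level not reduced by more than half and red fluorescence within 50% of control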
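Test system: HT1080 RFP-PRO-GFP cells; Benchmarks: DMSO and RFP-L50D-GFP cell wells; Timing: cells overnight before dosing, compound overnight, 37 °C, 5% CO2; Compound: one 20 µM compound dose with 1% DMSO; Read-out: GFP/RFP fluorescence ratio.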
Active calls of the source: *. This is a sample that favours compounds with a hit; in the whole collection about 2% have one here.

`COc1ccc(-c2csc3nc(C(C)C)oc(=O)c23)cc1OC` gave ABCB6 inh MLPCN 99, DAGLB inh 0, VLA-4 inh 0, Granule exo inh 0 and MT1-MMP act inh 5.
`Nc1nc(SCc2ccc(Br)cc2)[nH]c(=O)c1-c1ccccc1` gave ABCB6 inh MLPCN 98, DAGLB inh -1, VLA-4 inh 1, Granule exo inh -4, FGF22 binding 43* and MT1-MMP act inh -2.
For CC(=O)Oc1oc(-c2ccccc2)nc1C=Nc1ccc(N(C)C)cc1 the results were ABCB6 inh MLPCN 98, DAGLB inh 5, VLA-4 inh 4, Granule exo inh 94*, FGF22 binding 0 and MT1-MMP act inh 1.
CN(C)Cc1c(O)ccc2c(-c3ccccc3)cc(=O)oc12 was read as ABCB6 inh MLPCN 98, DAGLB inh 0, VLA-4 inh 9, Granule exo inh 3, FGF22 binding 43* and MT1-MMP act inh -4.
Screening Cc1cc(C)nc(SCCn2c(N3CC(C)OC(C)C3)nc3c2c(=O)n(C)c(=O)n3C)n1 (centres undefined) returned ABCB6 inh MLPCN 104, DAGLB inh 2, VLA-4 inh 20, Granule exo inh 0, FGF22 binding 44* and MT1-MMP act inh 1.
For CCOC(=O)c1ccc(NC(=O)c2cc3c(s2)CCC3)cc1 the results were ABCB6 inh MLPCN 98, DAGLB inh -5, VLA-4 inh 5, Granule exo inh 2, FGF22 binding 45* and MT1-MMP act inh 3.
For Cc1ccc(-c2nnc3sc(C4COc5ccccc5O4)nn23)cc1 (centres undefined) the results were ABCB6 inh MLPCN 101, DAGLB inh -1, VLA-4 inh 14, Granule exo inh 4, FGF22 binding 0 and MT1-MMP act inh 0.
For C/C(=N\NC(=O)CN(c1ccc(Oc2ccccc2)cc1)S(C)(=O)=O)C(C)(C)C the results were ABCB6 inh MLPCN 101, DAGLB inh 0, VLA-4 inh 3, Granule exo inh 0, FGF22 binding 44* and MT1-MMP act inh 2.
`Clc1ccc2c(NCc3ccccn3)ncnc2c1` gave ABCB6 inh MLPCN 94, DAGLB inh -3, VLA-4 inh -1, Granule exo inh 1 and MT1-MMP act inh -2.
COCCNC(=O)C[C@H]1C[C@@H]2c3cc(NC(=O)Nc4ccccc4F)ccc3O[C@@H]2[C@@H](CO)O1 was read as FGF22 binding 0.
CC(C)(C)NC(=O)/C=C/c1ccc(C(F)(F)F)cc1 was read as ABCB6 inh MLPCN 101, DAGLB inh -1, VLA-4 inh 6, Granule exo inh 0, FGF22 binding 43* and MT1-MMP act inh 3.
For O=C(CN1CCOCC1)N1CCCCN2[C@H](CO)[C@H](c3ccc(C#Cc4ccccc4F)cc3)[C@@H]2C1 the results were FGF22 binding -1.
Screening CC1(C)CC(NC(=O)COc2ccc(Br)cc2Cl)CC(C)(C)N1 returned ABCB6 inh MLPCN 95, DAGLB inh 0, VLA-4 inh 8, Granule exo inh 2, FGF22 binding 0 and MT1-MMP act inh 2.
`O=C(Nc1ccc(F)c(Cl)c1)Nc1cnccn1` gave ABCB6 inh MLPCN 95, DAGLB inh -1, VLA-4 inh -19, Granule exo inh -2, FGF22 binding 44* and MT1-MMP act inh -1.
O=C(CCCCCCCC(=O)c1ccccc1)c1ccccc1 was read as ABCB6 inh MLPCN 101, DAGLB inh -14, VLA-4 inh 1, Granule exo inh -5, FGF22 binding 44* and MT1-MMP act inh -3.
`O=C(c1cc(F)ccc1F)C1CCCN(C(=O)CCN2CCCCO2)C1` (centres undefined) gave ABCB6 inh MLPCN 99, DAGLB inh 1, VLA-4 inh 1, Granule exo inh 23, FGF22 binding 43* and MT1-MMP act inh -1.
For O=C(COC(=O)C1CC1)Nc1ncc(C(F)(F)F)cc1Cl the results were ABCB6 inh MLPCN 97, DAGLB inh -2, VLA-4 inh 1, Granule exo inh -7, FGF22 binding 44* and MT1-MMP act inh -11.
`C[C@@H]1CN([C@@H](C)CO)C(=O)Cc2cc(NC(=O)CCN3CCOCC3)ccc2O[C@H]1CN(C)Cc1ccc(-c2ccccc2)cc1` gave FGF22 binding 0.
